# Experiments:
# KB = assay: Cytotoxicity against human KB cells after 72 hrs by alamar blue assay; format: cell-based
# In short: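 KB cells seeded at 4 × 10^4 cells/mL in RPMI 1640 with 10% heat-inactivated fetal calf serum and grown 24 h at 37 °C in 5% CO2. Compound dilution series added in triplicate for 72 h, with podophyllotoxin as positive control. AlamarBlue added for 2-4 h; fluorescence read at ex 530/em 585 nm and IC50 obtained by curve fitting.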
# Plasmodium falciparum [1] = assay: Antimalarial activity against chloroquine-sensitive Plasmodium falciparum 3D7 assessed as growth inhibition by [3H]hypoxanthine incorporation assay relative to artemisinin; format: functional
# Plasmodium falciparum [2] = assay: Antimalarial activity against chloroquine-sensitive Plasmodium falciparum 3D7 assessed as growth inhibition by [3H]hypoxanthine incorporation assay; format: functional, organism-based
# In short: (§1)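 Asynchronous P. falciparum culture (65-75% rings, 0.5% parasitemia) at 2.5% final hematocrit, with triplicate 3-fold drug dilutions (10.0 to 0.0041 μg/mL) in RPMI 1640 with 0.5% Albumax II, glucose, L-glutamine and 5 μM hypoxanthine. DMSO was ≤0.01% final. After 24 h at 37 °C in 5% CO2, [3H]hypoxanthine (0.2 μCi/well) was added for a further 24 h. Plates were frozen and harvested, incorporation counted by scintillation, and IC50 obtained by curve fitting.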
# [3] = Therapeutic index, ratio of IC50 for human KB cells to IC50 for Plasmodium falciparum 3D7; format: cell-based; conditions: KB cells (cytotoxicity) versus Plasmodium falciparum 3D7, read-out: TI
# Plasmodium falciparum [4] = assay: Antimalarial activity against chloroquine-resistant Plasmodium falciparum K1 (Thailand) assessed as growth inhibition by [3H]hypoxanthine incorporation assay; format: functional, organism-based; in short: as §1
# Plasmodium falciparum [5] = assay: Antimalarial activity against chloroquine-resistant Plasmodium falciparum K1 (Thailand) assessed as growth inhibition by [3H]hypoxanthine incorporation assay relative to artemisinin; format: functional
# Plasmodium berghei [6] = assay: Antimalarial activity against Plasmodium berghei ANKA infected Swiss CD1 mice (Mus musculus) assessed as reduction of parasitemia at 30 mg/kg, perorally administered after 3 hrs of infection for 3 days measured on day 4 relative to control; format: functional; conditions: route oral
# In short: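 Male Swiss CD-1 mice (20 g) infected iv with 4 × 10^6 P. berghei ANKA-infected red cells on day 0, in groups of five. Compound was given orally in standard suspending vehicle (carboxymethylcellulose, benzyl alcohol, Tween 80, saline), 3 × 30 mg/kg, starting 3 h post-infection, once daily. Parasitemia was counted on Giemsa-stained smears on day 4 and expressed as % inhibition versus the untreated group mean.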
# Plasmodium berghei [7] = assay: Antimalarial activity against Plasmodium berghei ANKA infected NMRI mice (Mus musculus) assessed as reduction of parasitemia treated perorally for 3 days measured on day 4; format: functional; conditions: po
# Plasmodium berghei [8] = assay: Antimalarial activity against Plasmodium berghei ANKA infected NMRI mice (Mus musculus) assessed as reduction of parasitemia at 10 mg/kg, intraperitoneally 4 consecutive doses for 3 days measured on day 4 by FACS analysis; conditions: ip
# Plasmodium berghei [9] = assay: Antimalarial activity against Plasmodium berghei ANKA infected NMRI mice (Mus musculus) assessed as mean survival time at 10 mg/kg, intraperitoneally 4 consecutive doses for 3 days measured on day 4 by FACS analysis; conditions: route intraperitoneal
Structure (SMILES),IC50 (KB) [nM],Ratio IC50 (Plasmodium falciparum [1]),IC50 (Plasmodium falciparum [2]) [nM],selectivity ratio [3],IC50 (Plasmodium falciparum [4]) [nM],Ratio IC50 (Plasmodium falciparum [5]),inhibition in vivo at 30 mg/kg (Plasmodium berghei [6]) [%],ED50 (Plasmodium berghei [7]) [mg/kg],ED90 (Plasmodium berghei [7]) [mg/kg],inhibition in vivo at 10 mg/kg (Plasmodium berghei [8]) [%],MSD (Plasmodium berghei [9]) [days]
C[C@H]1[C@H](c2ccc(CN3CCCCC3)[nH]2)O[C@@H]2O[C@@]3(C)CC[C@H]4[C@H](C)CC[C@@H]1[C@@]24OO3,143000,0.22,59.4,2410,,,,,,,
CC(C)N1CCN(Cc2ccc([C@@H]3O[C@@H]4O[C@@]5(C)CC[C@H]6[C@H](C)CC[C@@H]([C@H]3C)[C@@]46OO5)n2C)CC1,,2.51,5.1,,8.3,0.99,,,,,
C[C@H]1[C@H](c2ccc(CN3CCCC3)[nH]2)O[C@@H]2O[C@@]3(C)CC[C@H]4[C@H](C)CC[C@@H]1[C@@]24OO3,47000,0.76,16.9,2780,,,,,,,
C[C@H]1[C@H](c2ccc(CN3CCCCC3)n2C)O[C@@H]2O[C@@]3(C)CC[C@H]4[C@H](C)CC[C@@H]1[C@@]24OO3,39200,2.1,6.1,6430,,,,,,,
C[C@H]1[C@H](c2ccc(CN3CCOCC3)[nH]2)O[C@@H]2O[C@@]3(C)CC[C@H]4[C@H](C)CC[C@@H]1[C@@]24OO3,56500,2.84,2.5,22600,3.2,2.56,100,2.11,4.3,,
C[C@H]1[C@H](c2ccc(CN3CCS(=O)(=O)CC3)n2C)O[C@@H]2O[C@@]3(C)CC[C@H]4[C@H](C)CC[C@@H]1[C@@]24OO3,68300,5.82,2.2,31100,3.57,2.3,,,,,
C[C@H]1[C@H](c2ccc(CN3CCN(C)CC3)[nH]2)O[C@@H]2O[C@@]3(C)CC[C@H]4[C@H](C)CC[C@@H]1[C@@]24OO3,85200,1.97,6.5,13100,5,1.64,97.7,,,98,7
C[C@H]1[C@H](c2ccc(CN3CCCC3)n2C)O[C@@H]2O[C@@]3(C)CC[C@H]4[C@H](C)CC[C@@H]1[C@@]24OO3,42200,3.46,3.7,11400,,,,,,,
C[C@H]1[C@H](c2ccc(CN3CCC(N4CCCC4)CC3)n2C)O[C@@H]2O[C@@]3(C)CC[C@H]4[C@H](C)CC[C@@H]1[C@@]24OO3,,5.12,2.5,,7.3,1.12,,,,,
C[C@H]1[C@H](c2ccc[nH]2)O[C@@H]2O[C@@]3(C)CC[C@H]4[C@H](C)CC[C@@H]1[C@@]24OO3,62500,1.73,7.4,8450,,,,,,,
C[C@H]1[C@H](c2ccc(CN3CCSCC3)n2C)O[C@@H]2O[C@@]3(C)CC[C@H]4[C@H](C)CC[C@@H]1[C@@]24OO3,138000,1.78,7.2,19100,,,,,,,
C[C@H]1[C@H](c2ccc(CN3CCOCC3)n2C)O[C@@H]2O[C@@]3(C)CC[C@H]4[C@H](C)CC[C@@H]1[C@@]24OO3,86200,3.66,3.5,24600,1.9,4.32,100,1.77,5.2,,
C[C@H]1[C@H](c2ccc(CN(C)C)n2C)O[C@@H]2O[C@@]3(C)CC[C@H]4[C@H](C)CC[C@@H]1[C@@]24OO3,,0.4,31.6,,,,,,,,
CCN(CC)Cc1ccc([C@@H]2O[C@@H]3O[C@@]4(C)CC[C@H]5[C@H](C)CC[C@@H]([C@H]2C)[C@@]35OO4)[nH]1,,0.17,75.8,,,,,,,,
C[C@H]1[C@H](c2cccn2C)O[C@@H]2O[C@@]3(C)CC[C@H]4[C@H](C)CC[C@@H]1[C@@]24OO3,60300,2.46,5.2,11600,,,,4.5,8.5,,
CC(C)N1CCN(Cc2ccc([C@@H]3O[C@@H]4O[C@@]5(C)CC[C@H]6[C@H](C)CC[C@@H]([C@H]3C)[C@@]46OO5)[nH]2)CC1,45300,1.51,8.5,5330,3.5,2.34,90.5,,,90,6
C[C@H]1[C@H](c2ccc(CN3CCN(C)CC3)n2C)O[C@@H]2O[C@@]3(C)CC[C@H]4[C@H](C)CC[C@@H]1[C@@]24OO3,96500,1.97,6.5,14800,3.8,2.16,100,1.99,5.34,100,9
C[C@H]1[C@H](c2ccc(CN(C)C)[nH]2)O[C@@H]2O[C@@]3(C)CC[C@H]4[C@H](C)CC[C@@H]1[C@@]24OO3,43600,0.62,20.5,2130,,,,,,,
CO[C@H]1O[C@@H]2O[C@@]3(C)CC[C@H]4[C@H](C)CC[C@@H]([C@H]1C)[C@@]24OO3 [ARTEMETHER],,,4.2,,,2.41,100,,10.6,,
C[C@@H]1CC[C@H]2[C@@H](C)C(=O)O[C@@H]3O[C@@]4(C)CC[C@@H]1[C@]32OO4 [ARTEMISININ],> 354000,,12.8,> 27700,8.2,,,,,,
C[C@H]1[C@H](OC(=O)CCC(=O)O)O[C@@H]2O[C@@]3(C)CC[C@H]4[C@H](C)CC[C@@H]1[C@@]24OO3 [ARTESUNATE],,,,,,,100,3.23,> 10,98,8
CCN(CC)CCCC(C)Nc1ccnc2cc(Cl)ccc12 (stereo not drawn) [CHLOROQUINE PHOSPHATE],112000,,,,,,,,,,

# From ChEMBL document CHEMBL1154742, “Modular synthesis and in vitro and in vivo antimalarial assessment of C-10 pyrrole mannich base derivatives of artemisinin” (J Med Chem, 2010)
